TPT1 inhibitor – blocks Candida albicans tRNA 2'-phosphotransferase | inhibition, % at 5 µM | hit rate 0.81% among 300,000 | AID 1962 | recombinant caTPT1, FP RNA substrate dephosphorylation;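 active = inhibition above the mean of all tested compounds plus 3 SD, set per screening campaign, cut at about 24% in these data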;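 note: plate controls were DMSO alone for no effect and ferristatin control at 100 nM for full effect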
Rpn11 inh – Rpn11 (human) deubiquitinase inhibition; O00487; human 26S proteasome, Ub4-pepOG fluorescence polarization; 20S core pre-blocked with epoxomicin; inhibition, % at 20 µM; hit rate 0.59% among 360,000;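 active = inhibition at 20 µM, scaled to each plate's controls, above about 33%, limit read from the data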
HNF4A DNA FP – change in binding of human HNF4 alpha to DNA | HNF4a-FITC DNA binding, fluorescence polarization, 1 h | activity change, % at 10 µM | hit rate 0.3% among 360,000; in the data active = activity change above about 30%, passing the limit was not always enough
IDE act – boosts human insulin-degrading enzyme activity in HEK cells. AID 493087. FAbeta-B cleavage, fluorescence polarization; 0% vehicle, 100% cell-free pure enzyme wells. hit rate 0.073% among 340,000. activation, % at 5.96 µM;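 active = activation above the mean of all tested compounds plus 3 SD, set per screening campaign, cut at about 17% in these data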
IDE cell inh – cellular human IDE inhibition; P14735; HEK cells, FAbetaB cleavage, fluorescence polarization; inhibition, % at 5.59 µM; hit rate 0.41% among 320,000; AID 434962;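 active = percent inhibition above the average of all tested compounds plus 3 SD, set per screening campaign, cut at about 16% in these data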;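 note: IDE supplied by intact live HEK cells; FP after avidin binding of uncleaved biotin substrate so inhibition keeps polarization high; 0% = DMSO wells and 100% = 60 µM reference IDE inhibitor Ii1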
CSN deneddyl inh – blocks human CSN-mediated cullin deneddylation | Purified CSN, SCF-Nedd8-OG deneddylation, fluorescence polarization | inhibition, % at 12.5 µM | hit rate 0.38% among 360,000;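 active = pattern-corrected inhibition above about 35%, with an unprinted fluorescence ratio check between 0.5 and 1.5, limit read from the data, passing the limit was not always enough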;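 note: 0% = enzyme with substrate and 100% = substrate without enzyme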
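Assay system: HEK293T-derived human Csn5 enzyme; quantity: 0.24 nM enzyme; medium: Tris/NaCl/DTT buffer, pH 7.5; also added: substrate SCFSkp2-Nedd8OG, 10 nM; doses: 12.5 µM compound; schedule: 90 min reaction at room temperature; signal: FP; read-out: % inhibition of substrate cleavage by Csn5; benchmarks: substrate-only high control, full reaction low control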
Rpn11 confirm – confirmation of human proteasome Rpn11 inhibitors; shares compounds with Rpn11 inh; hit rate 29% among 1,900; AID 602318; inhibition, % at 20 µM; purified human 26S proteasome, Ub4-pepOG fluorescence polarization; proteasome pretreated with epoxomicin
MMP-2 inh – counter-screen for RPN11 inhibitors: inhibition of human MMP-2 | shares compounds with Rpn11 inh | recombinant MMP-2, FRET peptide cleavage fluorescence | inhibition, % at 20 µM | hit rate 4% among 1,900;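 note: human MMP-2 activated beforehand with APMA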
Target sequence (P08253 whole entry, looked up): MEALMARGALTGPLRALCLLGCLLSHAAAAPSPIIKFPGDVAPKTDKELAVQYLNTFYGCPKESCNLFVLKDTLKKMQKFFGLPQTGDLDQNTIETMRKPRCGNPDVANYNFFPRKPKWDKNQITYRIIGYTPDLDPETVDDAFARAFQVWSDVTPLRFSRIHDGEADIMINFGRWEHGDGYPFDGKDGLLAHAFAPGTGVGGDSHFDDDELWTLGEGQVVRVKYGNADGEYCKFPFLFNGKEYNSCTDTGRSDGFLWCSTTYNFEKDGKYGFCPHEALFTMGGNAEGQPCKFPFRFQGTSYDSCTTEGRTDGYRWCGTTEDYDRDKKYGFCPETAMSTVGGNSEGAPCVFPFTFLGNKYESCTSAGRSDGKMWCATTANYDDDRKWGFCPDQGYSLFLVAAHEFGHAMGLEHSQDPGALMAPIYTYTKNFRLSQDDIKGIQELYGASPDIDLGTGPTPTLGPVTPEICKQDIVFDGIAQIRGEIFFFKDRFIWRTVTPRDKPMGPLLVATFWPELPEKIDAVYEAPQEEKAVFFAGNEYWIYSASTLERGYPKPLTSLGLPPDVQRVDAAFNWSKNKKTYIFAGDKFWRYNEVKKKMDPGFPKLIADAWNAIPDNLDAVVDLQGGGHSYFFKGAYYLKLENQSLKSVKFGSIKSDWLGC
Thrombin inh – thrombin (bovine) inhibition counter-screen | shares compounds with Rpn11 inh | bovine thrombin cleavage of Ub4-pepOG, fluorescence polarization | inhibition, % at 20 µM | hit rate 13% among 1,900;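 active = mean inhibition at least 40% at 20 µM, or signal 3 deviations below plate average, so some actives read negative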;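 note: plate controls were thrombin with DMSO for no effect and buffer wells lacking thrombin for full effect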
Active calls of the source: *; i = inactive; . = not tested or not shown; + = active, no number. Hits are enriched below; roughly 1.7% of the tested compounds scored in any of these assays. Cut-off read from the data, not from the text of the source, unless noted: active = inhibition above about 40%; inactive = the rest.

SMILES | TPT1 inhibitor | Rpn11 inh | HNF4A DNA FP | IDE act | IDE cell inh | CSN deneddyl inh | Rpn11 confirm | MMP-2 inh | Thrombin inh
Cc1nnc(N/N=C\c2ccc(-c3ccccc3[N+](=O)[O-])o2)n1N | 7 | 65* | 0 | 5 | 1 | 3 | 0 | -37 | -3
O=C1CN(N=Cc2ccco2)C(=O)N1 | . | -5 | 1 | -3 | . | 7 | . | . | .
CCCN1CCN(C(=O)C2CCN(S(=O)(=O)c3ccc4c(c3)NC(=O)C(C)S4)CC2)CC1 (stereo not given) | 9 | 40* | 24 | 4 | 2 | 15 | 28 | -1 | 15
COc1cccc(N2CC(C(=O)Nc3nnc(SCCN4CCOCC4)s3)CC2=O)c1 (stereo not given) | 0 | 52* | -1 | 6 | 4 | 6 | 7 | -19 | 13
CC(C)c1ccc(NC(=O)COc2nnc(-c3cccs3)c(-c3cccs3)n2)cc1 | 0 | 32* | 2 | 2 | 5 | -2 | 15 | 18 | -1
CCN1C(=O)/C(=C/C=C2\C=CN(CC)c3ccccc32)SC1=S | 2 | 8 | 2 | -5 | 8 | 4 | . | . | .
CCOc1cccc(C(=O)Nc2cccc(-c3nnc(-c4ccccc4)o3)c2)c1 | -1 | 0 | 1 | -10 | 0 | -2 | . | . | .
O=C(Nc1nc2ccsc2c(=O)s1)c1ccc(F)cc1 | -1 | 43* | 4 | . | 0 | 20 | 35 | -32 | -16
COc1ccc2c(c1OC)C(=O)N1C2SC(C)(C)[C@H]1C(=O)NC(C)C (stereo not given in full) | -3 | 2 | 0 | -1 | 7 | -3 | . | . | .
COc1ccccc1N1CCN(C(=O)Nc2cccc(Cl)c2)CC1 | -2 | 2 | -2 | 2 | 2 | 1 | . | . | .
Cc1noc(/C=C/c2ccco2)c1S(=O)(=O)N1CCC(C(=O)NC(C)c2ccccc2)CC1 (stereo not given) | 5 | 52* | 21 | 4 | 2 | 5 | 0 | -37 | -2
CCc1cccc(CC)c1NC(=O)NC1CCCCC1 | -2 | -2 | 1 | 1 | 4 | -4 | . | . | .
CCOC(=O)[C@]12CCCC=C1N(Cc1ccc(Cl)cc1Cl)C(=O)[C@H](CC(=O)N1CCOCC1)C2 | . | . | 0 | . | . | -3 | . | . | .
Clc1ccc(Nc2nc3ccccc3n3nnnc23)cc1 | -4 | 44* | 4 | -1 | 7 | 3 | 11 | -23 | -3
COc1cccc(-c2nn(C)c3sc(C(=O)NCCCN(C)Cc4ccccc4)cc23)c1 | -5 | 88* | 1 | 4 | 4 | 1 | -17 | -10 | -17
N#C/C(=C\c1ccc(-c2cccc([N+](=O)[O-])c2)o1)C(=O)Nc1nc(-c2cccs2)cs1 | 3 | 59* | -3 | 12 | 4 | 4 | -9 | 5 | -20
Cc1ccc(C(=O)Nc2ccnc(-c3ccncc3)n2)cc1 | 3 | 1 | -3 | -1 | -2 | -6 | . | . | .
Cc1ccc(O)c(C(=O)c2cc(C#N)c(=O)n(Cc3ccccc3)c2)c1 | 14 | 40* | 7 | -2 | 1 | 8 | 13 | -3 | 17
COCCN1C(=O)CSCC1(C)C(=O)NC(C)C (stereo not given) | . | . | -1 | . | . | -8 | . | . | .
S=C(NNc1ccnc2cc(Cl)ccc12)Nc1ccc(Cl)cc1Cl | 10 | 44* | -9 | -9 | 13 | 10 | 15 | 48* | -40
COc1ccc(Cn2nnnc2C(c2cc(OC)ccc2OC)N2CCC(C(N)=O)CC2)cc1 (stereo not given) | -1 | 125* | 12 | 4 | 3 | 6 | -10 | 2 | -11
CCCCNC(=O)COC(=O)c1c2c(nc3ccccc13)/C(=C/c1cccs1)CC2 | 21 | 41* | 22 | -2 | 3 | 7 | 5 | -58 | -1
Cc1cc(NC(=O)CSc2nc3cc(Cl)ccc3s2)no1 | -2 | -10 | 2 | 0 | 3 | 2 | . | . | .
O=C(NCc1cccnc1)c1cc(C2CCCCN2S(=O)(=O)c2ccc(F)cc2F)on1 (stereo not given) | . | -14 | -3 | . | . | 1 | . | . | .
CN1/C(=C\C(=O)COC(=O)Cn2nnc(-c3ccccc3)n2)C(C)(C)c2ccccc21 | -6 | 40* | 20 | 6 | 3 | 22 | 45* | 2 | 6
SMILES | TPT1 inhibitor | Rpn11 inh | HNF4A DNA FP | IDE act | IDE cell inh | CSN deneddyl inh | Rpn11 confirm | MMP-2 inh | Thrombin inh
COc1ccccc1OCCNC(=O)C1CC(=O)N(c2cccc(SC)c2)C1 (stereo not given) | -3 | 0 | -4 | -5 | 3 | -1 | . | . | .
CC(=O)Oc1ccc(CCC(C)OC(C)=O)cc1 (stereo not given) | -2 | 58* | 1 | 2 | 2 | 5 | -14 | 0 | -12
CCCOc1cccc(C2C(C(=O)c3ccc(C)o3)=C(O)C(=O)N2c2nc(C)c(C(C)=O)s2)c1 (stereo not given) | 17 | 50* | 14 | -1 | 1 | 19 | 9 | -29 | 11
Cc1onc(-c2ccccc2Cl)c1C(N)=O | -3 | 2 | 0 | 2 | 6 | 0 | . | . | .
Cc1ccc(C(=O)O)cc1-c1ccc(C=C2C(=O)c3ccccc3C2=O)o1 | 30* | 99* | -11 | 5 | 4 | 27 | 16 | -43 | 7
COc1ccc2cc(C(=O)C3CCCN(Cc4cnc(N5CCOCC5)s4)C3)ccc2c1 (stereo not given) | -5 | 42* | 0 | -8 | 2 | 1 | 0 | -20 | 6
Cc1noc(C)c1S(=O)(=O)N(C)C[C@@H]1OCc2cnnn2CCCC(=O)N([C@@H](C)CO)C[C@H]1C | . | 1 | 3 | . | . | 1 | . | . | .
CC1CCCN(C(=O)CSc2nnc3ccccn23)C1 (stereo not given) | . | -6 | -2 | 3 | 0 | 1 | . | . | .
CCN1CCN(C(=O)c2cc(COc3ccc(F)cc3F)on2)[C@@H](C)C1=O | 1 | -7 | 4 | 1 | 0 | 2 | . | . | .
CCOC(=O)c1ccc(-n2cccc2/C=C2\NC(=O)NC2=O)cc1 | . | 46* | 4 | -5 | 6 | -3 | 4 | -73 | -14
O=C(Nc1nc2c(s1)CCCC2)c1ccc(Br)o1 | -4 | 90* | 0 | 7 | -1 | -5 | -3 | 2 | 3
Cc1ccc2oc(=O)c3cc(C(=O)NCCCN4C(C)CCCC4C)sc3c2c1 (stereo not given) | 1 | -2 | 5 | -4 | 4 | 2 | . | . | .
Cc1ccc(C2(C)NC(=O)N(CC(=O)NNC(=O)c3cc(C)oc3C)C2=O)cc1 (stereo not given) | -1 | 1 | 0 | 4 | -3 | -2 | . | . | .
COc1ccc(-c2nnc(SC)nc2-c2ccc(OC)c([N+](=O)[O-])c2)cc1[N+](=O)[O-] | -2 | 103* | 12 | -3 | 7 | 2 | 21 | 70* | 3

Assay outcomes as filed in PubChem BioAssay.
